# In ChEMBL document CHEMBL1146857 (J Med Chem, 2006):
# Calls of active or inactive are those of the source. The rule behind the calls is not given here.
# Assays:
# HCT-116 [1] = experiment: Increase in acetylated histone H4 accumulation in human HCT116 cells after 8 hrs; type: functional, cell-based
# In short: (§1)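 HCT116 cells were treated for 8 h in McCoy5A medium with 0.1% DMSO over a range of concentrations. Acetylated α-tubulin and histone H4 were detected by Western blot and quantified, and EC50 values were estimated from the concentration curves.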
# HCT-116 [2] = experiment: Increase in acetylated alpha-tubulin accumulation in human HCT116 cells after 8 hrs; type: functional, cell-based; in short: as §1
# Histone deacetylase 1 = Histone deacetylase 1 (Homo sapiens, UniProt Q13547); experiment: Inhibition of HDAC1
# Chain of Histone deacetylase 1 (Q13547 whole entry): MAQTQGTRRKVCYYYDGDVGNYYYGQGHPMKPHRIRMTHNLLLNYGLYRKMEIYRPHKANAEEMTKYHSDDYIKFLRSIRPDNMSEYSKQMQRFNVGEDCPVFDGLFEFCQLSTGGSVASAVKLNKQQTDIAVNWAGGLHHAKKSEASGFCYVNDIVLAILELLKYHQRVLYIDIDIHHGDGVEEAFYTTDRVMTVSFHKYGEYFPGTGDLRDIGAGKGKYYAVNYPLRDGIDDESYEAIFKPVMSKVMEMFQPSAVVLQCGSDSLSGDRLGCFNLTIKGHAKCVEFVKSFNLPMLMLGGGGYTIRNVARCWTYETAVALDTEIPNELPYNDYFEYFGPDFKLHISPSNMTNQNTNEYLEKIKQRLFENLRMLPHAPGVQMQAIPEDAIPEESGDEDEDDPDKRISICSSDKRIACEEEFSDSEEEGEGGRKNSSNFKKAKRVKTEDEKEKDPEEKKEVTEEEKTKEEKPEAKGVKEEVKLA
# Homo sapiens [3] = species on record: Homo sapiens; experiment: Selectivity for HDAC6 over HDAC1
# [4] = molecular target: T1, Protein deacetylase HDAC6 (Homo sapiens, UniProt Q9UBN7); experiment: Inhibition of HDAC6
# T1 sequence (Q9UBN7 whole entry): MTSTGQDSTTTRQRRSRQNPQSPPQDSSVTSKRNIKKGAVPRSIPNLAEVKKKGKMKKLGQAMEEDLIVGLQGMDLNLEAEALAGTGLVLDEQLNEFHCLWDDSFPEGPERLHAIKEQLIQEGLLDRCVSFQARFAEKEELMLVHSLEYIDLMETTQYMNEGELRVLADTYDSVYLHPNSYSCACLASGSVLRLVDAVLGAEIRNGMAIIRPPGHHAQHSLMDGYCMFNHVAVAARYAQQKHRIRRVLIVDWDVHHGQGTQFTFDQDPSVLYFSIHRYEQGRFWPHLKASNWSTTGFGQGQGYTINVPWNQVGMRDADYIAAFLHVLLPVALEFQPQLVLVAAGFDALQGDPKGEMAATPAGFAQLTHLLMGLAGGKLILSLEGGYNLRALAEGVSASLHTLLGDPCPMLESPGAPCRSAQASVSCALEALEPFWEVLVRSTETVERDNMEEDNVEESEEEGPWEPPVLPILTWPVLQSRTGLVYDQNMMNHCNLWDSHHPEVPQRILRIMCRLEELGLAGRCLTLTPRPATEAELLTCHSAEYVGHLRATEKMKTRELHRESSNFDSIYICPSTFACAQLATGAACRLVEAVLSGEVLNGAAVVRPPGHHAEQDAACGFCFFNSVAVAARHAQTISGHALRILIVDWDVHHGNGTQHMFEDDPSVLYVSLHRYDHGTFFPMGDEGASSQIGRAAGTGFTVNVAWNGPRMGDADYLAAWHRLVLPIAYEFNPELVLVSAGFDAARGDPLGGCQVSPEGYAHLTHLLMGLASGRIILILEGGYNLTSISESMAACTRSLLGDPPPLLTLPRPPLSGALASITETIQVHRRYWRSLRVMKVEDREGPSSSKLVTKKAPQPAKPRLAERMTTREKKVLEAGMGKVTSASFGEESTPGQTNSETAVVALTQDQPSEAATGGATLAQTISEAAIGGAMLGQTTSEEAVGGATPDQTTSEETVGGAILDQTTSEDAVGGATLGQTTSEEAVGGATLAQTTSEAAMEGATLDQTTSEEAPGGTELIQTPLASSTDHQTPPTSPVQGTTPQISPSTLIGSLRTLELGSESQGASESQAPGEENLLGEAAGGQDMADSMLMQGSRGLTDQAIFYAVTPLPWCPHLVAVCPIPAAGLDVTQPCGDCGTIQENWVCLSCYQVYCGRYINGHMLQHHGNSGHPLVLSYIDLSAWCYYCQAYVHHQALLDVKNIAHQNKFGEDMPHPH
# Histone deacetylase 4 = Histone deacetylase 4 (Homo sapiens, UniProt P56524); experiment: Inhibition of HDAC4
# Chain of Histone deacetylase 4 (P56524 whole entry): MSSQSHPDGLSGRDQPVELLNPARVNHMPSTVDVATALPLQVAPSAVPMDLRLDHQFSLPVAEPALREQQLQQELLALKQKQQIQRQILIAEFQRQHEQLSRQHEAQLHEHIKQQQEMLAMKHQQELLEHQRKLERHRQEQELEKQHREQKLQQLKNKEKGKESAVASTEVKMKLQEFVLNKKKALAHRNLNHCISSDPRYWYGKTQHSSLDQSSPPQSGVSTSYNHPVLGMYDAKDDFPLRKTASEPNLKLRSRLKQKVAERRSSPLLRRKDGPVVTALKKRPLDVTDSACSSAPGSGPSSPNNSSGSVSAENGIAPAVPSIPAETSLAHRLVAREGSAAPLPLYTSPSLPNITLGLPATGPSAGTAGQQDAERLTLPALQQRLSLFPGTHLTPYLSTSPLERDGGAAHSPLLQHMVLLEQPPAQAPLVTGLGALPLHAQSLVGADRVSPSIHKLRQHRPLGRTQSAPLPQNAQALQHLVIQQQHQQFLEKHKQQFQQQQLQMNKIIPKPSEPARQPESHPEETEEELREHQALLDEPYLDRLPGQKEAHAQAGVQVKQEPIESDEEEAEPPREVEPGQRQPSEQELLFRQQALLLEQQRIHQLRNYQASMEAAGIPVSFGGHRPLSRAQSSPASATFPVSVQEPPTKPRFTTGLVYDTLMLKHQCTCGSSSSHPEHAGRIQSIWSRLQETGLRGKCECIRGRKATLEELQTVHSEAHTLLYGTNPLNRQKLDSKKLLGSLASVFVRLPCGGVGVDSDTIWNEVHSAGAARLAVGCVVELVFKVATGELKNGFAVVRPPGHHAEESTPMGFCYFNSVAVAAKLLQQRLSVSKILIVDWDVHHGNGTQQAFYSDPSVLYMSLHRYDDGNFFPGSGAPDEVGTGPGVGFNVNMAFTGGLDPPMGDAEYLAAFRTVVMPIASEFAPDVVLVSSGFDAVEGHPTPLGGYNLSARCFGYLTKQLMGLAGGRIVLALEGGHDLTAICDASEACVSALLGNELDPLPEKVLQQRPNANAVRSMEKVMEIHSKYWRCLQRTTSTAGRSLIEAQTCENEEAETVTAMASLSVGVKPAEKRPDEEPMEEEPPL
# Homo sapiens [5] = species on record: Homo sapiens; experiment: Selectivity for HDAC6 over HDAC4
Compound,Activity (HCT-116 [2]),IC50 (Histone deacetylase 1) [nM],Selectivity ratio (Homo sapiens [3]),IC50 [4] [nM],IC50 (Histone deacetylase 4) [nM],Selectivity ratio (Homo sapiens [5]),other results
CC(C)C(=O)SCCCCCCC(=O)Nc1cccc(-c2ccccc2)c1,,,,,,,Activity (HCT-116 [1]): Active
CC(C)C(=O)SCCCCCCC(=O)Nc1nc(-c2ccccc2)cs1,Active,,,,,,Activity (HCT-116 [1]): Active
CC(C)(C)OC(=O)N[C@@H](CCCCCS)C(=O)NC1CCCCCC1,,900,39,23,840,37,
CC(C)(C)OC(=O)N[C@@H](CCCCCS)C(=O)NC1CCCC1,,1210,42,29,1030,36,
CC(C)C(=O)SCCCCC[C@H](NC(=O)OC(C)(C)C)C(=O)NC(C)(C)C,Dose-dependent effect,,,,,,
CC(C)C(=O)SCCCCC[C@H](NC(=O)OC(C)(C)C)C(=O)NC1CCCCCC1,Dose-dependent effect,,,,,,
CC(C)C(=O)SCCCCC[C@H](NC(=O)OC(C)(C)C)C(=O)NC1CCCCC1,Dose-dependent effect,,,,,,
CC(C)C(=O)SCCCCC[C@H](NC(=O)OC(C)(C)C)C(=O)NC1CCCC1,Dose-dependent effect,,,,,,
CC(C)(C)OC(=O)N[C@@H](CCCCCS)C(=O)NC1CCCCC1,,1270,35,36,1140,32,
